From article PMC8897208 (Acta Pharmaceutica Sinica. B, 2021)
pIC50: −log10 of the molar value.

Assays:
HDAC10 = molecular target: T1, HDAC10 (Homo sapiens, UniProt Q969S8); assay: HDACs selectivity assay; type: biochemical
T1 sequence (Q969S8 1-669): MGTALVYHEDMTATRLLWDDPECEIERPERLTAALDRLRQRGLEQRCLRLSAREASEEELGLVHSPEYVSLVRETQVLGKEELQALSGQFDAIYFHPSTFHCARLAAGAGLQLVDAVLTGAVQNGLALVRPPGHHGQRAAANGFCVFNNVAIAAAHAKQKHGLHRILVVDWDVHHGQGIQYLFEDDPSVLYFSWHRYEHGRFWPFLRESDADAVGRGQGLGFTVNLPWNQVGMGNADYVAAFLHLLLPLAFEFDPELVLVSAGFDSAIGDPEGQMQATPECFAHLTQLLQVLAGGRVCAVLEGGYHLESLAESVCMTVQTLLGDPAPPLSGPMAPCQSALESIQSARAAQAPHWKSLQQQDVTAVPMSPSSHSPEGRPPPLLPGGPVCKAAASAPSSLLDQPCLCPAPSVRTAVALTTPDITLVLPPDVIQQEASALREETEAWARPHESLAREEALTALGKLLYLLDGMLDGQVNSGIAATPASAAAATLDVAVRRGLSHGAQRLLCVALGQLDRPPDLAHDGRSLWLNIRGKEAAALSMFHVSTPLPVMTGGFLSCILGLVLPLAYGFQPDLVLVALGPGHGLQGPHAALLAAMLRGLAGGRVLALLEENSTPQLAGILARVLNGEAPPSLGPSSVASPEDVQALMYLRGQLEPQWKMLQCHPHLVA
Procedure, shortened: (§1)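 Enzyme selectivity panel was run by an outside contract lab to its standard assay protocols. IC50 values came from dose–response fitting of the data points. Each experiment was done independently at least three times.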

HDAC6 = molecular target: T2, HDAC6 (Homo sapiens, UniProt Q9UBN7); assay: HDACs selectivity assay; type: biochemical
T2 sequence (Q9UBN7 1-1215): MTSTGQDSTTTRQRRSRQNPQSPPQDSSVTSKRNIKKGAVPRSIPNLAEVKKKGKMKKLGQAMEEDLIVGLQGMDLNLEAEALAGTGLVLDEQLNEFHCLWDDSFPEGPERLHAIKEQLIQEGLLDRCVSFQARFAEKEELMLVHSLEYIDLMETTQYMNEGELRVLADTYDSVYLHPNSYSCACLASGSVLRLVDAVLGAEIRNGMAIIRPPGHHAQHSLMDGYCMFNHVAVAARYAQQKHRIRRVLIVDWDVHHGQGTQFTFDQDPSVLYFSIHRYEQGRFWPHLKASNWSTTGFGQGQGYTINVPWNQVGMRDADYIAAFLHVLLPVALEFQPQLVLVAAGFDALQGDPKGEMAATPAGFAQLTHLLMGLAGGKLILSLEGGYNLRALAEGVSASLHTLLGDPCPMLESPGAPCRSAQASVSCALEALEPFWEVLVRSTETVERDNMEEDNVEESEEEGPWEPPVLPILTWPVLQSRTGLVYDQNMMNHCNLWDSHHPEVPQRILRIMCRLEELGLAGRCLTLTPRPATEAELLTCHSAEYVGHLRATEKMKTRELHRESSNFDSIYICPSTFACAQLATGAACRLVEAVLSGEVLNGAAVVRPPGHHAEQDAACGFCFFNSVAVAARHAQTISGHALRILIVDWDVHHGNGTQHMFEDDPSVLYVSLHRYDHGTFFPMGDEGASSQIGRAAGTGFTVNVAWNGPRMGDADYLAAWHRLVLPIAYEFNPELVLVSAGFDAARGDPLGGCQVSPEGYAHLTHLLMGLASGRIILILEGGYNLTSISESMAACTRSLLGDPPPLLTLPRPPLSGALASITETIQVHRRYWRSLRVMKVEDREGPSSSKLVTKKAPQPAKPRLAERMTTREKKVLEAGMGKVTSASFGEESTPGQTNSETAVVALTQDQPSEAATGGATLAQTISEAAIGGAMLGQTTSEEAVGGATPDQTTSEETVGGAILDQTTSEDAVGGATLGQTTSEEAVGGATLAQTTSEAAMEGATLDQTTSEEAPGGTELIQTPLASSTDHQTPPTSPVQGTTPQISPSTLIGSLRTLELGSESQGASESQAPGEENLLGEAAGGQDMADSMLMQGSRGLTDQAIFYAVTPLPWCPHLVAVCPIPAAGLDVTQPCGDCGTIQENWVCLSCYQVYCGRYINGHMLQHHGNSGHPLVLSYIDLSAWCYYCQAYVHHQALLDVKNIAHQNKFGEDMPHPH
Procedure, shortened: as §1

HDAC3 = HDAC3 (Homo sapiens, UniProt O15379); assay: HDACs selectivity assay; type: biochemical
Procedure, shortened: as §1

SIRT3 = molecular target: T3, SIRT3 (Homo sapiens, UniProt Q9NTG7); assay: HDACs selectivity assay; type: biochemical
T3 sequence (Q9NTG7 1-399): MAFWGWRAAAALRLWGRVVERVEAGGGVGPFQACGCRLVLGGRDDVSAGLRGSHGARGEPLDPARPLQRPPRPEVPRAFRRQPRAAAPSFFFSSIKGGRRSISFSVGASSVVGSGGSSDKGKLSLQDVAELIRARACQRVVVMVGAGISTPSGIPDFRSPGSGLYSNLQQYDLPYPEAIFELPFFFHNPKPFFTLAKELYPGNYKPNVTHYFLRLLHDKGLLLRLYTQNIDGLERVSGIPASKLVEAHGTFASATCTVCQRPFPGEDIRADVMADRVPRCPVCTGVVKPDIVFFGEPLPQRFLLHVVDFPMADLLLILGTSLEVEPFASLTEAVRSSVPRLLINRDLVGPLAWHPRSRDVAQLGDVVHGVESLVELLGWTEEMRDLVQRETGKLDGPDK
Procedure, shortened: as §1

HDAC2 = HDAC2 (Homo sapiens, UniProt Q92769); assay: HDACs selectivity assay; type: biochemical
Procedure, shortened: as §1

full-length SIRT7 = molecular target: T4, full-length SIRT7 (Homo sapiens, UniProt Q9NRC8); assay: Selectivity FDL deacetylation assay; type: biochemical
T4 sequence (Q9NRC8 1-400): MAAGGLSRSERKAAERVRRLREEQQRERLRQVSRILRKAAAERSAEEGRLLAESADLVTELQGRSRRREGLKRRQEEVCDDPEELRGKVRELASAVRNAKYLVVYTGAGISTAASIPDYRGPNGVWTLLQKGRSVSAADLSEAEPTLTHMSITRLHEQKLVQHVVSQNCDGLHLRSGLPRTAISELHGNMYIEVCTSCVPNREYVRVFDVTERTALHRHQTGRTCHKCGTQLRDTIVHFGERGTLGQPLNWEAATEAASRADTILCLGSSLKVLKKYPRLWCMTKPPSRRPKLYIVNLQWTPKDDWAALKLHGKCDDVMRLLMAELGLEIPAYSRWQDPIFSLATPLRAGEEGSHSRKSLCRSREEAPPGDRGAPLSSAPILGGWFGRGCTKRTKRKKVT

HDAC9 = HDAC9 (Homo sapiens, UniProt Q9UKV0); assay: HDACs selectivity assay; type: biochemical
Procedure, shortened: as §1

BXPC-3 cells = assay: Q-PCR for SIRT6, IL6, IL8 and TNF-α mRNA; type: cell-based; details: BXPC-3, 10, 20, 40 μmol/L, 24 h, qPCR

Chain of HDAC9 (Q9UKV0 whole entry): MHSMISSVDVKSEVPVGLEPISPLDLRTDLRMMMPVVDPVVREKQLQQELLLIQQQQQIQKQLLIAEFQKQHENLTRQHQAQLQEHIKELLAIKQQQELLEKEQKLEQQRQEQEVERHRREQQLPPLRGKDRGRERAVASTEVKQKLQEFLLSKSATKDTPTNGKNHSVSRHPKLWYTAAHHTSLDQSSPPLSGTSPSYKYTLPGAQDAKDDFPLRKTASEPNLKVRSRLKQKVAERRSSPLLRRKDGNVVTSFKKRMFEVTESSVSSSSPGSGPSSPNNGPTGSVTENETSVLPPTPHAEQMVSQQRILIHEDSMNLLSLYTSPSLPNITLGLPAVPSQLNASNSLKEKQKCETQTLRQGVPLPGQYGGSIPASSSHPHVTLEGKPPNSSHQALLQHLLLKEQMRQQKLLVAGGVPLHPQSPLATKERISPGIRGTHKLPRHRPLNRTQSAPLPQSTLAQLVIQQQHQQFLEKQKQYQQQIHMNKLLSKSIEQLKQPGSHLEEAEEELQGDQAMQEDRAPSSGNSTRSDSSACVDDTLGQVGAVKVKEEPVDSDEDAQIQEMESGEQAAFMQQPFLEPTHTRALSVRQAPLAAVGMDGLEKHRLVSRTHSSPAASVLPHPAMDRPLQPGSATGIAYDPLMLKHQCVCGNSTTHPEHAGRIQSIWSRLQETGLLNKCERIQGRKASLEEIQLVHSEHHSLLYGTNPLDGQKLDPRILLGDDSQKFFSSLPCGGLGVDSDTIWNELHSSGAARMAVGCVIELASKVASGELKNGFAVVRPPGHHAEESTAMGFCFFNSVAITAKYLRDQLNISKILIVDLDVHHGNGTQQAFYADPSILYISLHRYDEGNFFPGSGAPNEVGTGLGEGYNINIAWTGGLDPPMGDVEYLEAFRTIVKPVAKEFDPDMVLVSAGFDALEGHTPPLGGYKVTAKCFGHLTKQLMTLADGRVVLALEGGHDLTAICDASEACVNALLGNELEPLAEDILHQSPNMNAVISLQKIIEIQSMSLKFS
Chain of HDAC3 (O15379 whole entry): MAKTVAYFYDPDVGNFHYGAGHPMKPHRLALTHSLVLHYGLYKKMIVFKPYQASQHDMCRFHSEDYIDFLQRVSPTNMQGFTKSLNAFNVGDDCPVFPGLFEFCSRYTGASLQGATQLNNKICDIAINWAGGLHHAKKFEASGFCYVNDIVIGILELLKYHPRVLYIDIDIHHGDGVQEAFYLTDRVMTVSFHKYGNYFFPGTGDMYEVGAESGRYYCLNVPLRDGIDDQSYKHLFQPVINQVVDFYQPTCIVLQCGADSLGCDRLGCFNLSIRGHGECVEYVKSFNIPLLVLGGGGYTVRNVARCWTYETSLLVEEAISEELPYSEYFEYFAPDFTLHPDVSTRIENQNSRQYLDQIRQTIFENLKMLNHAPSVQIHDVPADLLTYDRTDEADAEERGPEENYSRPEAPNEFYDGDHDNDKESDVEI
Chain of HDAC3 (Q9Y618 395-489 partner limits assumed): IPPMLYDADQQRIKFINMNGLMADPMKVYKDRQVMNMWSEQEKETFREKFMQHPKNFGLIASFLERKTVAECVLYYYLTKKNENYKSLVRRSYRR
Chain of HDAC2 (Q92769 whole entry): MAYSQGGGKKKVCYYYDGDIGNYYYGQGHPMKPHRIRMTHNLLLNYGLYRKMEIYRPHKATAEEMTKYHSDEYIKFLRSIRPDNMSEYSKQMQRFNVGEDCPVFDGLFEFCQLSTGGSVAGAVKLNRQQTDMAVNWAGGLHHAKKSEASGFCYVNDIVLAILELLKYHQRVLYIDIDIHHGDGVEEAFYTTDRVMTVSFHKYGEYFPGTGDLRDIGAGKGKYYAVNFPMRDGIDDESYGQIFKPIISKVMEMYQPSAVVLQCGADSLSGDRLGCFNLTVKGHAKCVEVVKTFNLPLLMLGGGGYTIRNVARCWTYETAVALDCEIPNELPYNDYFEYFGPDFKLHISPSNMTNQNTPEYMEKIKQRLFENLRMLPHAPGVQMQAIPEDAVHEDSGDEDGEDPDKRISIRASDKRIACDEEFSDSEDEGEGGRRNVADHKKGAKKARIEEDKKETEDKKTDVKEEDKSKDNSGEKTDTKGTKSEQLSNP

pIC50 (HDAC10): < 4.00
pIC50 (HDAC6): < 4.00
pIC50 (HDAC3): < 4.00
pIC50 (SIRT3): < 4.00
pIC50 (HDAC2): < 4.00
pIC50 (full-length SIRT7): < 4.00
pIC50 (HDAC9): < 4.00
SMILES: Nc1nonc1-n1cc(C(=O)N/N=C/c2cc(Cl)cc(C(F)(F)F)c2)nn1 [JYQ-42]
mRNA level of SIRT6 (BXPC-3 cells): not significantly changed
